The results in this text go back to ChEMBL document CHEMBL1131218, “Antineoplastic agents. 379. Synthesis of phenstatin phosphate” (J Med Chem, 1998).

Values after ≈ are worked out from the molar mass of the structure shown.

For one assay, the species on record is Bos taurus. In words: Percentage inhibition of colchicine binding to tubulin by compound was evaluated. The following applies: concentration not given here. Also on record: concentration or dose not given beside the values.
The next assay concerns the target Tubulin (Bos taurus, UniProt Q6B856+Q862L2+Q862F3). Put plainly: The compound was tested for the concentration to inhibit 50% of tubulin polymerization. It is filed as protein assay. The method in brief: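 Purified bovine brain tubulin at 1.0 mg/mL (10 μM) in 0.8 M monosodium glutamate pH 6.6 with 4% DMSO. Drug was preincubated with tubulin for 15 min at 30 °C, then chilled. GTP was added to 0.4 mM and assembly started by a jump from 0 to 30 °C, followed by spectrophotometer.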

Assay [1] can be described thus: Concentration to inhibit 50% of tubulin polymerization from bovine brain. Also on record: species or system Bos taurus. An outline of the steps: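 Purified, electrophoretically homogeneous bovine brain tubulin at 1.0 mg/mL (10 μM) in 0.8 M monosodium glutamate pH 6.6 with 4% (v/v) DMSO and varying drug concentrations. Preincubated 15 min at 30 °C, chilled on ice, then GTP added (0.4 mM final). Assembly started by a jump from 0 to 30 °C and followed by turbidity. IC50 taken from extent of assembly at 20 min. Active compounds run in at least three independent experiments.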

In assay [2] the test system is Panel NCI-60 (60 carcinoma cell lines). Put plainly: The compound was tested for the concentration for 50% growth inhibition of NCI 60 cell line human tumor screen expressed in 10e-8 M. Format: functional. An outline of the steps:
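NCI 60-cell-line screen, run in triplicate. Compounds tested in three concentration ranges (top 10⁻⁵, 10⁻⁶ and 10⁻⁷ M), each with five 10-fold dilutions. The mean panel GI50 across lines is reported with SD.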

In the next assay the test system is NCI-H460. In words: The compound was tested for the concentration to inhibit 50% lung-NSC NCI-H460 cell lines. Format: functional. The following applies: Homo sapiens.
A further assay relates to OVCAR. In words: The compound was tested for the concentration to inhibit 50% of ovarian OVCAR cell lines. It is filed as functional. The following applies: Homo sapiens.
The subject of the next assay is P388. In words: The compound was tested for the concentration to inhibit 50% of leukemia P388 cell lines. It is filed as functional. The following applies: Mus musculus.
The subject of the next assay is SF-295. In words: The compound was tested for the concentration to inhibit 50% of CNS SF-295 cell lines. It is filed as functional. The following applies: Homo sapiens.
A further assay has as its system A498. Put plainly: The compound was tested for the concentration to inhibit 50% of renal A498 cell lines. It is filed as functional. The following applies: Homo sapiens.
In a further assay the test system is SK-MEL-5. Put plainly: The compound was tested for the concentration to inhibit 50% of melanoma SK-MEL-5 cell lines. Particulars: Homo sapiens. It is filed as functional.
The test system of another assay is KM-20L2. Put plainly: The compound was tested for the concentration to inhibit 50% of colon KM20L2 cell lines. Format: functional. Particulars: Homo sapiens.

The compound `COc1ccc(/C=C\c2cc(OC)c(OC)c(OC)c2)cc1O` showed an inhibition in the assay listed under Bos taurus of 97%.

Regarding `COc1ccc(C(=O)c2cc(OC)c(OC)c(OC)c2)cc1OC(C)=O`, the inhibition in the assay filed under Bos taurus stood at 71%. This compound also returned an IC50 at Tubulin of 3.5 µM.

For `COc1cc(C(=O)c2cc(Cl)cc(Cl)c2)cc(OC)c1OC`, in assay [1], the half-maximal inhibitory concentration (IC50) came out at 36 µM. The compound further registered an inhibition in the assay listed under Bos taurus of 1%. For the same compound, the GI50 in assay [2] amounted to 5.12 µM.

For `COc1ccc(C(=O)c2cc(OC)c(OC)c(OC)c2)cc1OP(=O)([O-])O.[Na+]`, the GI50 in the assay on NCI-H460 is 0.035 µg/mL; in the assay with OVCAR, 0.0025 µg/mL; in the assay with P388, less than 0.001 µg/mL; in the assay with SF-295 it was 0.012 µg/mL; in the assay with A498, 0.05 µg/mL; in the assay on SK-MEL-5 it was 0.0047 µg/mL. This compound registered a GI50 in the assay with KM-20L2 of 0.27 µg/mL. The compound further showed an inhibition in the assay filed under Bos taurus of 37%. The compound further displayed a half-inhibitory concentration (IC50) against Tubulin of 21 µM.

Compound `COc1cc(C(=O)c2cc(C)cc(C)c2)cc(OC)c1OC` returned an IC50 in [1] of 11 µM. For the same compound, the inhibition in the assay listed under Bos taurus stood at 7%. Further, in assay [2], growth was halved (GI50) at 3.48 µM.

In turn, `COc1ccc(/C=C\c2cc(OC)c(OC)c(OC)c2)cc1` gave an inhibition in the assay listed under Bos taurus of 97%. On Tubulin, this compound gave a 50% inhibitory concentration (IC50) of 1.3 µM.

In assay [1], `COc1ccc(Cc2cc(OC)c(OC)c(OC)c2)cc1O` gave a half-inhibitory concentration (IC50) of 3.3 µM. The compound also gave an inhibition in the assay listed under Bos taurus of 65%.

Consider `COc1ccc(C(=O)c2cc(OC)c(OC)c(OC)c2)cc1O` [PHENSTATIN], for which the 50% growth inhibitory concentration (GI50) in the assay on NCI-H460 came out at 0.0057 µg/mL (≈ 0.0179 µM); with OVCAR, 0.0023 µg/mL (≈ 0.00723 µM); in the assay with P388, 0.0033 µg/mL (≈ 0.0104 µM); in the assay on SF-295 it was 0.052 µg/mL (≈ 0.163 µM); with A498 it was 0.38 µg/mL (≈ 1.19 µM); in assay [2], 0.0601 µM. Moreover, the results for the GI50 with SK-MEL-5 and with KM-20L2 were 0.0038 µg/mL (≈ 0.0119 µM) and 0.04 µg/mL (≈ 0.126 µM), respectively. In assay [1], this compound displayed a concentration for half-maximal inhibition (IC50) of 1 µM. The same compound had an inhibition in the assay filed under Bos taurus of 86%.

`COc1cc(C(=O)c2cc(F)cc(F)c2)cc(OC)c1OC`: the 50% inhibitory concentration (IC50) in [1] was found to be 39 µM. The same compound had an inhibition in the assay filed under Bos taurus of 0%. Also, the GI50 in [2] amounted to 4.94 µM.

In the case of `COc1ccc(C(=O)c2cc(OC)c(OC)c(OC)c2)cc1OC`, the 50% inhibitory concentration (IC50) in [1] was 15 µM. Besides, in the assay listed under Bos taurus, the inhibition is 1%. The compound further returned a 50% growth inhibitory concentration (GI50) in assay [2] of 5.11 µM.

In assay [1], `COc1ccc(Cc2cc(OC)c(OC)c(OC)c2)cc1` gave an IC50 of 4.4 µM. For the same compound, the inhibition in the assay listed under Bos taurus came to 56%.

Turning to `COc1cc(OC)cc(C(=O)c2cc(OC)c(OC)c(OC)c2)c1`, in [1], the concentration for half-maximal inhibition (IC50) is 3.6 µM. Besides, in the assay listed under Bos taurus, the inhibition stood at 58%. It took 0.543 µM to inhibit growth in assay [2] by half (GI50).

Take `COc1cc(C(=O)c2ccc3c(c2)OCO3)cc(OC)c1OC`: inhibition in assay [1] was half-maximal at 15 µM (IC50). In the assay filed under Bos taurus, this compound registered an inhibition of 0%. In [2], this compound had a GI50 of 2.7 µM.

In the case of `COc1ccc(/C=C\c2cc(OC)c(OC)c(OC)c2)cc1OP(=O)([O-])[O-].[Na+].[Na+]` [FOSBRETABULIN DISODIUM], the GI50 in the assay with NCI-H460 turned out to be 0.029 µg/mL; with OVCAR, 0.023 µg/mL; with P388 it was 0.0004 µg/mL; with SF-295 it was 0.036 µg/mL; in the assay on A498 it was 0.041 µg/mL; in the assay on SK-MEL-5, 0.041 µg/mL. This compound yielded a concentration for 50% growth inhibition (GI50) with KM-20L2 of 0.34 µg/mL. In the assay listed under Bos taurus, the inhibition turned out to be 4%. Further, the half-maximal inhibitory concentration (IC50) at Tubulin was more than 80 µM.

In assay [1], `COc1ccc(CCc2cc(OC)c(OC)c(OC)c2)cc1O` registered an IC50 of 2.1 µM. The same compound gave an inhibition in the assay filed under Bos taurus of 77%.

Consider `COc1ccc(CCc2cc(OC)c(OC)c(OC)c2)cc1`, for which, in [1], 3.2 µM corresponded to half-maximal inhibition (IC50). Besides, the inhibition in the assay filed under Bos taurus came out at 54%.

What is called inhibition is the change of the read-out against control, counted positive when it falls. In general, IC50 refers to the concentration that gives 50% inhibition. What is called GI50 is the concentration giving 50% growth inhibition.
